Key:
Acetylcholinesterase = Acetylcholinesterase (Homo sapiens, UniProt P22303); experiment: In vitro inhibition of human erythrocyte Acetylcholinesterase.
Cholinesterase = Cholinesterase (Homo sapiens, UniProt P06276); experiment: In vitro inhibition of human serum Butyrylcholinesterase.
[1] = Compound was evaluated for rate constant (K3); type: ADME
[2] = Compound was evaluated for equilibrium constant; type: ADME
In short: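 Stopped-time carbamoylation assay with human erythrocyte AChE and inhibitor at five concentrations in pH 8.0 assay buffer at 37 °C. After a few minutes, residual ATCh hydrolysis was read at 412 nm against a parallel no-inhibitor control. Fit R = R0·exp(−kobs·t) + R∞ gave kobs; KC came from the slope/intercept ratio of double-reciprocal kobs versus [I] plots.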

[3] = Compound was evaluated for rate constant (K5); type: ADME

Chain of Cholinesterase (P06276 whole entry): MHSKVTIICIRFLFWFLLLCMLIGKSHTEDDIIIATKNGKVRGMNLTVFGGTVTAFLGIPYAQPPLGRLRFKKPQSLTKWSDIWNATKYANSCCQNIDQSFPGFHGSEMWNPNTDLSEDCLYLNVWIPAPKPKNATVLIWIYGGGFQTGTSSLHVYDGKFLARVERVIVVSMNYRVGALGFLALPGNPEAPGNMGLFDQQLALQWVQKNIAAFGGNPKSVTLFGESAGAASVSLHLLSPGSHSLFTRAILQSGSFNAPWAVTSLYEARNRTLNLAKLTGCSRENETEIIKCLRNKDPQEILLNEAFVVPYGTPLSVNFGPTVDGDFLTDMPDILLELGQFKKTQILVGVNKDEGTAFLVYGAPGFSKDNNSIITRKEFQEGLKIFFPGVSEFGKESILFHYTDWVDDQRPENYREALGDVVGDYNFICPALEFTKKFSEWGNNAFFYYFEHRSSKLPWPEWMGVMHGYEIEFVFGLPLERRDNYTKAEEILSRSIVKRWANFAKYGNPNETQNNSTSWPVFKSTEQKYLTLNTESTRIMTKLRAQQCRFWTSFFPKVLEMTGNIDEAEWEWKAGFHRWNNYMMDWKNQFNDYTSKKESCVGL
Chain of Acetylcholinesterase (P22303 whole entry): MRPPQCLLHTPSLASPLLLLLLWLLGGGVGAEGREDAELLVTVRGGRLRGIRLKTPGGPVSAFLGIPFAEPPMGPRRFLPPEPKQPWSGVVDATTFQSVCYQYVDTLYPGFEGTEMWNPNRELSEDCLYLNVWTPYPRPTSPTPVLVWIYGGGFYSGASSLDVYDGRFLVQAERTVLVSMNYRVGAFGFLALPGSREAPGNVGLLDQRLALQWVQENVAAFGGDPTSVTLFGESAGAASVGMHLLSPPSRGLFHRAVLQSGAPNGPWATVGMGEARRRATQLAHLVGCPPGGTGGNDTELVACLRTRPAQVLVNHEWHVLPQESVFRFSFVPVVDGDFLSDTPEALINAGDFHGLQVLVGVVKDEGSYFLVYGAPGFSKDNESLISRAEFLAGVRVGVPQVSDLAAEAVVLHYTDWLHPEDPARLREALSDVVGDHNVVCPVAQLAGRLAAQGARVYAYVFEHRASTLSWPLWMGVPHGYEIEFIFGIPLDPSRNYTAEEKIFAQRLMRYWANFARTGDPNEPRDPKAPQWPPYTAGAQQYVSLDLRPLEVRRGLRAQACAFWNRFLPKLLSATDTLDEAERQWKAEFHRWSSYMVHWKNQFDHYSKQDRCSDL

Compound	IC50 (Acetylcholinesterase) [nM]	IC50 (Cholinesterase) [nM]	K3 [1] [min⁻¹]	Kc [2] [nM]	K5 [3] [h⁻¹]
CNC(=O)Oc1cccc(CN(C)CCCOc2ccc(-c3ccccc3)cc2)c1	54.6	42.6	–	–	–
CNC(=O)Oc1cccc(CN(C)CCCCCCOc2ccc3c(=O)c4ccccc4oc3c2)c1	1.4	13.9	2.3	6.4	0.77
CN(CCCOc1ccc2c(=O)c3ccccc3oc2c1)Cc1cccc(OC(=O)NCCCCCCCCN2CCOCC2)c1	27.4	3.9	–	–	–
CN(CCCOc1ccc2c(=O)c3ccccc3oc2c1)Cc1cccc(OC(=O)NCCCCCCCCCN2CCOCC2)c1	29.3	–	–	–	–
CN(CCCOc1ccc2c(=O)c3ccccc3oc2c1)Cc1cccc(OC(=O)NCCCCCCCN2CCOCC2)c1	26.2	4.9	0.11	27.2	–
CN(CCCOc1ccc2c(=O)c3ccccc3oc2c1)Cc1cccc(OC(=O)NCCCCCCN2CCOCC2)c1	21.1	7.5	–	–	–
CNC(=O)Oc1cccc(CN(C)CCCOc2ccccc2)c1	79.6	24.8	–	–	–
CNC(=O)Oc1ccc2c(c1)CN(CCCOc1ccc3c(=O)c4ccccc4oc3c1)CC2	12.4	34.1	–	–	–
CNC(=O)Oc1cccc(CN(C)CCCOc2ccc3ccccc3c2)c1	82.6	205	–	–	–
CNC(=O)Oc1cccc(CN(C)CCCCCCCCCOc2ccc3c(=O)c4ccccc4oc3c2)c1	11.7	48.3	–	–	–
CNC(=O)Oc1cccc(CN(C)CCCCCCCOc2ccc3c(=O)c4ccccc4oc3c2)c1	0.32	16.5	–	–	–
CNC(=O)Oc1cccc(CN(C)CCCOc2cccc(Cc3ccccc3)c2)c1	–	22.1	–	–	–
CNC(=O)Oc1cccc(CN(C)CCCOc2ccc(C(=O)c3ccccc3)cc2)c1	5.4	24.5	–	–	–
CNC(=O)Oc1cccc(CN(C)CCCCCCCCCCOc2ccc3c(=O)c4ccccc4oc3c2)c1	21.8	31.6	–	–	–
CNC(=O)Oc1cccc(CN(C)CC#CCOc2ccc3c(=O)c4ccccc4oc3c2)c1	210	529	–	–	–
CNC(=O)Oc1cccc(CN(C)CCCCCCCCOc2ccc3c(=O)c4ccccc4oc3c2)c1	6.8	25.2	–	–	–
CNC(=O)Oc1ccc2c(c1)[C@]1(C)CCN(C)[C@@H]1N2C [PHYSOSTIGMINE]	–	–	0.41	33.5	0.43
